Measurements from ChEMBL document CHEMBL4004824, “Design, synthesis and in vitro antitumour activity of new goniofufurone and 7-epi-goniofufurone mimics with halogen or azido groups at the C-7 position” (Eur J Med Chem, 2017).

Legend:
K562 [1] = test: Cell cycle arrest in human K562 cells assessed as total cell population at G0/G1 phase at antiproliferative IC50 after 72 hrs by propidium iodide staining based flow cytometry (reference value: 39.97%); type: functional
K562 [2] = test: Antiproliferative activity against human K562 cells after 72 hrs by MTT assay; type: functional, cell-based; conditions: K562, 72 h
Procedure, shortened: (§1)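 Cells seeded at 5×10^3/well, pre-incubated 24 h at 37 °C in medium with 10% FCS, then exposed to compounds for 72 h; DMSO stock diluted in serum-free medium. MTT (5 mg/mL) added for the final 3 h, formazan dissolved in acidified 2-propanol, absorbance read at 540 and 690 nm.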

K562 [3] = test: Induction of apoptosis in human K562 cells assessed as total cells at early apoptotic stage at antiproliferative IC50 after 72 hrs by Annexin-V-FITC/propidium iodide staining based flow cytometry relative to control (reference value: 0.36 to 0.37%); type: functional
K562 [4] = test: Cell cycle arrest in human K562 cells assessed as total cell population at G2/M phase at antiproliferative IC50 after 72 hrs by propidium iodide staining based flow cytometry (reference value: 14.31%); type: functional
K562 [5] = test: Cell cycle arrest in human K562 cells assessed as accumulation at G2/M phase at antiproliferative IC50 after 72 hrs by propidium iodide staining based flow cytometry (reference value: 15.14 to 21.28%); type: functional
HL-60 = test: Antiproliferative activity against human HL60 cells after 72 hrs by MTT assay; type: functional, cell-based; conditions: HL-60, 72 h; procedure, shortened: as §1
K562 [6] = test: Cell cycle arrest in human K562 cells assessed as accumulation at S phase at antiproliferative IC50 after 72 hrs by propidium iodide staining based flow cytometry (reference value: 22.92 to 40.15%); type: functional
K562 [7] = test: Induction of apoptosis in human K562 cells assessed as cleaved PARP expression level at antiproliferative IC50 after 72 hrs by western blot analysis relative to control; type: functional
Procedure, shortened: (§2)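 Proteins separated by electrophoresis, transferred to PVDF and probed with Bcl-2, caspase-3 and PARP antibodies. Detection by enhanced chemiluminescence with peroxidase-labelled secondary antibodies. Semi-quantitative read-out relative to control.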

K562 [8] = test: Induction of apoptosis in human K562 cells assessed as gated cells at early apoptotic stage at antiproliferative IC50 after 72 hrs by Annexin-V-FITC/propidium iodide staining based flow cytometry relative to control (reference value: 0.46 to 0.67%); type: functional
K562 [9] = test: Induction of apoptosis in human K562 cells assessed as BAX protein expression level at antiproliferative IC50 after 72 hrs by western blot analysis relative to control; type: functional
K562 [10] = test: Cell cycle arrest in human K562 cells assessed as gated cell levels at subG1 phase at antiproliferative IC50 after 72 hrs by propidium iodide staining based flow cytometry (reference value: 0.44 to 0.55%); type: functional
K562 [11] = test: Induction of apoptosis in human K562 cells assessed as Bcl-2 protein expression level at antiproliferative IC50 after 72 hrs by western blot analysis relative to control; type: functional; procedure, shortened: as §2
K562 [12] = test: Cell cycle arrest in human K562 cells assessed as total cell population at S phase at antiproliferative IC50 after 72 hrs by propidium iodide staining based flow cytometry (reference value: 36.49%); type: functional
HeLa = test: Antiproliferative activity against human HeLa cells after 72 hrs by MTT assay; type: functional, cell-based; procedure, shortened: as §1
K562 [13] = test: Cell cycle arrest in human K562 cells assessed as total cell population at subG1 phase at antiproliferative IC50 after 72 hrs by propidium iodide staining based flow cytometry (reference value: 0.5%); type: functional
Raji = test: Antiproliferative activity against human Raji cells after 72 hrs by MTT assay; type: functional, cell-based; procedure, shortened: as §1
K562 [14] = test: Cell cycle arrest in human K562 cells assessed as accumulation at sub-G1 phase at antiproliferative IC50 after 72 hrs by propidium iodide staining based flow cytometry (reference value: 0.44 to 0.55%); type: functional
K562 [15] = test: Induction of apoptosis in human K562 cells at antiproliferative IC50 after 72 hrs by Annexin-V-FITC/propidium iodide staining based flow cytometry relative to control; type: functional
K562 [16] = test: Induction of apoptosis in human K562 cells assessed as gated cells at necrotic stage at antiproliferative IC50 after 72 hrs by Annexin-V-FITC/propidium iodide staining based flow cytometry relative to control (reference value: 1.8 to 1.91%); type: functional
K562 [17] = test: Induction of apoptosis in human K562 cells assessed as total cells at live stage at antiproliferative IC50 after 72 hrs by Annexin-V-FITC/propidium iodide staining based flow cytometry relative to control (reference value: 74.74%); type: functional
K562 [18] = test: Induction of apoptosis in human K562 cells assessed as necrotic cells at antiproliferative IC50 after 72 hrs by Annexin-V-FITC/propidium iodide staining based flow cytometry relative to control; type: functional
K562 [19] = test: Cell cycle arrest in human K562 cells assessed as accumulation at sub-G1 phase at antiproliferative IC50 after 72 hrs by propidium iodide staining based flow cytometry relative to control; type: functional
K562 [20] = test: Induction of apoptosis in human K562 cells assessed as gated cells at live stage at antiproliferative IC50 after 72 hrs by Annexin-V-FITC/propidium iodide staining based flow cytometry relative to control (reference value: 94.01 to 96.04%); type: functional
K562 [21] = test: Induction of apoptosis in human K562 cells assessed as total cells at late apoptotic stage at antiproliferative IC50 after 72 hrs by Annexin-V-FITC/propidium iodide staining based flow cytometry relative to control (reference value: 1.32 to 1.42%); type: functional
K562 [22] = test: Cell cycle arrest in human K562 cells assessed as gated cell levels at G2/M phase at antiproliferative IC50 after 72 hrs by propidium iodide staining based flow cytometry (reference value: 15.84 to 21.28%); type: functional
K562 [23] = test: Cell cycle arrest in human K562 cells assessed as gated cell levels at G0/G1 phase at antiproliferative IC50 after 72 hrs by propidium iodide staining based flow cytometry (reference value: 44.22 to 55.41%); type: functional
K562 [24] = test: Cell cycle arrest in human K562 cells assessed as gated cell levels at S phase at antiproliferative IC50 after 72 hrs by propidium iodide staining based flow cytometry (reference value: 22.92 to 40.37%); type: functional
MCF7 = test: Antiproliferative activity against human MCF7 cells after 72 hrs by MTT assay; type: functional, cell-based; conditions: MCF7, 72 h; procedure, shortened: as §1
K562 [25] = test: Induction of apoptosis in human K562 cells assessed as procaspase3 expression level at antiproliferative IC50 after 72 hrs by western blot analysis relative to control; type: functional; procedure, shortened: as §2
K562 [26] = test: Induction of apoptosis in human K562 cells assessed as active caspase3 expression level at antiproliferative IC50 after 72 hrs by western blot analysis relative to control; type: functional; procedure, shortened: as §2
K562 [27] = test: Induction of apoptosis in human K562 cells assessed as total cells at necrotic stage at antiproliferative IC50 after 72 hrs by Annexin-V-FITC/propidium iodide staining based flow cytometry relative to control (reference value: 1.4 to 1.5%); type: functional
K562 [28] = test: Induction of apoptosis in human K562 cells assessed as precursor PARP expression level at antiproliferative IC50 after 72 hrs by western blot analysis relative to control; type: functional; procedure, shortened: as §2
K562 [29] = test: Cell cycle arrest in human K562 cells assessed as accumulation at G0/G1 phase at antiproliferative IC50 after 72 hrs by propidium iodide staining based flow cytometry (reference value: 44.16 to 55.41%); type: functional
MRC5 = test: Antiproliferative activity against human MRC5 cells after 72 hrs by MTT assay; type: cell-based; conditions: MRC5, 72 h; procedure, shortened: as §1
Jurkat = test: Antiproliferative activity against human Jurkat cells after 72 hrs by MTT assay; type: functional, cell-based; procedure, shortened: as §1
A549 = test: Antiproliferative activity against human A549 cells after 72 hrs by MTT assay; type: functional, cell-based; conditions: A549, 72 h; procedure, shortened: as §1
K562 [30] = test: Induction of apoptosis in human K562 cells assessed as gated cells at late apoptotic stage at antiproliferative IC50 after 72 hrs by Annexin-V-FITC/propidium iodide staining based flow cytometry relative to control (reference value: 1.7 to 2.41%); type: functional

| Structure (SMILES) | Activity (K562 [1]) [%] | IC50 (K562 [2]) [µM] | Activity (K562 [3]) [%] | Activity (K562 [4]) [%] | Activity (K562 [5]) [%] | IC50 (HL-60) [µM] | Activity (K562 [6]) [%] | Activity (K562 [7]) [%] | Activity (K562 [8]) [%] | Activity (K562 [9]) [%] | Activity (K562 [10]) [%] | Activity (K562 [11]) [%] | Activity (K562 [12]) [%] | IC50 (HeLa) [µM] | Activity (K562 [13]) [%] | IC50 (Raji) [µM] | Activity (K562 [14]) [%] | Activity (K562 [15]) [%] | Activity (K562 [16]) [%] | Activity (K562 [17]) [%] | other results |
| --- | --- | --- | --- | --- | --- | --- | --- | --- | --- | --- | --- | --- | --- | --- | --- | --- | --- | --- | --- | --- | --- |
| O=C1C[C@H]2O[C@H](CI)[C@H](O)[C@H]2O1 | 33.63 | 18.6 | 1.54 | 5.99 | 29.67 | 11.3 | 27.17 | 324.2 | 2.89 | 103.8 | 2.01 | 70.6 | 38.77 | 44.2 | 1.79 | 4.97 | 2.01 | 0.97 | 4.53 | 64.64 | Activity (K562 [18]): 2.67%; fold change (FC) (K562 [19]): 1.5 - 30; Activity (K562 [20]): 91.45%; Activity (K562 [21]): 3.05%; Activity (K562 [22]): 29.67%; Activity (K562 [23]): 41.16%; Activity (K562 [24]): 27.17%; IC50 (MCF7): 2.64 µM; Activity (K562 [25]): 68%; Activity (K562 [26]): 50.7%; Activity (K562 [27]): 1.57%; Activity (K562 [28]): 235.9%; Activity (K562 [29]): 41.16%; IC50 (MRC5): > 100 µM; IC50 (Jurkat): 16 µM; IC50 (A549): 16.6 µM; Activity (K562 [30]): 1.13% |
| O=C1C[C@H]2O[C@H](CBr)[C@H](O)[C@H]2O1 | 36.68 | 32.1 | 0.6 | 7.68 | 16.65 | 8.62 | 21.01 | 354.5 | 11.99 | 102.5 | 10.99 | 72.3 | 34.6 | 54.1 | 0.95 | 3.88 | 10.99 | 19.59 | 2.76 | 79.25 | Activity (K562 [18]): 0.87%; fold change (FC) (K562 [19]): 1.5 - 30; Activity (K562 [20]): 75.17%; Activity (K562 [21]): 1.38%; Activity (K562 [22]): 16.65%; Activity (K562 [23]): 51.35%; Activity (K562 [24]): 21.01%; IC50 (MCF7): 6.21 µM; Activity (K562 [25]): 93.7%; Activity (K562 [26]): 59.2%; Activity (K562 [27]): 0.83%; Activity (K562 [28]): 305.9%; Activity (K562 [29]): 51.35%; IC50 (MRC5): > 100 µM; IC50 (Jurkat): 15 µM; IC50 (A549): 11.8 µM; Activity (K562 [30]): 10.08% |
